A short description of data set [1]: Intrinsic clearance in human liver microsomes assessed per mg of protein. The following applies: read-out: CLH. The data set is classed as ADME, Microsome. (In general: Liver microsomes are vesicles of endoplasmic reticulum, rich in cytochrome P450 enzymes.)
Data set [2] can be described thus: Aqueous solubility of the compound in sodium phosphate buffer at pH 7.4. Format: physicochemical. The procedure, abridged: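 Solubility measured in 0.1 M sodium phosphate buffer.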
The target in data set [3] is Transient receptor potential cation channel subfamily V member 1 (Homo sapiens, UniProt Q8NER1). As to the kind of experiment: Antagonist activity at human recombinant TRPV1 receptor assessed as inhibition of capsaicin-induced calcium uptake by FLIPR assay. The data set is classed as functional. The gist of the method: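 Whole-cell fluorescence imaging assay (FLIPR II) of the rise in intracellular Ca2+ on capsaicin addition. Inhibition by the test compound is quantified.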
Sequence of Transient receptor potential cation channel subfamily V member 1 (Q8NER1 whole entry): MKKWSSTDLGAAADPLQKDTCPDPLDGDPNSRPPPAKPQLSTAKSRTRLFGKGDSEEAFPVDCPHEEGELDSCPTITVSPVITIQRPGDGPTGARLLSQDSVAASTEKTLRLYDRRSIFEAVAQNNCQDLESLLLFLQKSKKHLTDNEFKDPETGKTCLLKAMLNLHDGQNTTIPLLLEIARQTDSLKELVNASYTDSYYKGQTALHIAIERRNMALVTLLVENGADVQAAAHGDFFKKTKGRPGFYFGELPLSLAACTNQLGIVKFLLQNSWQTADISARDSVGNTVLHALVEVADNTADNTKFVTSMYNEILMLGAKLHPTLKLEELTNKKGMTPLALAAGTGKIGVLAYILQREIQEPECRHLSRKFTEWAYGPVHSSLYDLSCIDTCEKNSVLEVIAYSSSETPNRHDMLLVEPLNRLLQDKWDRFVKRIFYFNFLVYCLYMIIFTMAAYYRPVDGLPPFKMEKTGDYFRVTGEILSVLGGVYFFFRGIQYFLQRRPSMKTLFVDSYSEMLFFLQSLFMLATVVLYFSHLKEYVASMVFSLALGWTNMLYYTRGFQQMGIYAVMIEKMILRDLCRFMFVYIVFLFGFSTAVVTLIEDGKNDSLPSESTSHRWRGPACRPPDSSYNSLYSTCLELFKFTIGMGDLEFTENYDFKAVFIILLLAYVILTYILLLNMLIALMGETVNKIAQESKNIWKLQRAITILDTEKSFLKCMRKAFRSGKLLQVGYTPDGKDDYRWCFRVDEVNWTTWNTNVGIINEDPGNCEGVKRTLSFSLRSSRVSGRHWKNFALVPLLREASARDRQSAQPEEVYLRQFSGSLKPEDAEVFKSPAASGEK

Data set [4] in a line: Clearance in rat hepatocytes assessed as per 10^6 cells. Format: ADME, cell-based, Hepatocyte. The following applies: read-out: CLH.
A short description of data set [5]: Half life in iv dosed Sprague-Dawley rat. The following applies: in vivo. Format: ADME, organism-based.
Data set [6] relates to Rattus norvegicus. As to the kind of experiment: Analgesic activity against carrageenan-induced thermal hyperalgesia in Sprague-Dawley rat assessed as paw withdrawal latency at 100 umol/kg, po after 30 mins after 3 hrs. Format: functional. The procedure, abridged:
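Male Sprague-Dawley rats (125-200 g), groups of 7. Under isoflurane, 100 µl of 1% carrageenan is injected subcutaneously into the plantar left hind paw, and testing is done 3 h later. After 30 min acclimation on a 30 °C glass surface, radiant heat is focused on the affected paw. Withdrawal latency is the mean of two trials about 5 min apart, with a 20 s cut-off. Naïve rats serve as controls. Single oral dose.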

Data set [7] addresses Transient receptor potential cation channel subfamily V member 1 (Rattus norvegicus) (UniProt O35433). As to the kind of experiment: Binding affinity to rat TRPV1 at 1 uM.
Data set [8] has as its system Rattus norvegicus. As to the kind of experiment: Toxicity in Sprague-Dawley rat assessed as effect on body temperature at 100 umol/kg, po. The data set is classed as organism-based. The following applies: in vivo.
The subject of data set [9] is Rattus norvegicus. As to the kind of experiment: Analgesic activity against capsaicin-induced thermal hyperalgesia in Sprague-Dawley rat assessed as paw withdrawal latency at 90 umol/kg, po after 30 mins. Format: functional. The gist of the method: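 Male Sprague-Dawley rats (125-200 g), groups of 7, acclimatized at least 3 days and tested in the light phase. Capsaicin 10 μg/5 μL is injected intradermally into the plantar left hind paw of restrained rats. Heat hyperalgesia is read 30 min later as radiant-heat paw withdrawal latency on a 30 °C glass surface: two trials about 5 min apart, averaged, 20 s cut-off. Naïve rats serve as controls. Single oral dose.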

The nature of data set [10]: Oral bioavailability in Sprague-Dawley rat. Format: ADME, organism-based. The following applies: in vivo.

The values below come from ChEMBL document CHEMBL2086386, “Potent and orally efficacious benzothiazole amides as TRPV1 antagonists” (Bioorg Med Chem Lett, 2012).

Converted amounts (≈) assume the structure as drawn. The source made the active and inactive calls.

Sequence of Transient receptor potential cation channel subfamily V member 1 (Rattus norvegicus) (O35433 whole entry): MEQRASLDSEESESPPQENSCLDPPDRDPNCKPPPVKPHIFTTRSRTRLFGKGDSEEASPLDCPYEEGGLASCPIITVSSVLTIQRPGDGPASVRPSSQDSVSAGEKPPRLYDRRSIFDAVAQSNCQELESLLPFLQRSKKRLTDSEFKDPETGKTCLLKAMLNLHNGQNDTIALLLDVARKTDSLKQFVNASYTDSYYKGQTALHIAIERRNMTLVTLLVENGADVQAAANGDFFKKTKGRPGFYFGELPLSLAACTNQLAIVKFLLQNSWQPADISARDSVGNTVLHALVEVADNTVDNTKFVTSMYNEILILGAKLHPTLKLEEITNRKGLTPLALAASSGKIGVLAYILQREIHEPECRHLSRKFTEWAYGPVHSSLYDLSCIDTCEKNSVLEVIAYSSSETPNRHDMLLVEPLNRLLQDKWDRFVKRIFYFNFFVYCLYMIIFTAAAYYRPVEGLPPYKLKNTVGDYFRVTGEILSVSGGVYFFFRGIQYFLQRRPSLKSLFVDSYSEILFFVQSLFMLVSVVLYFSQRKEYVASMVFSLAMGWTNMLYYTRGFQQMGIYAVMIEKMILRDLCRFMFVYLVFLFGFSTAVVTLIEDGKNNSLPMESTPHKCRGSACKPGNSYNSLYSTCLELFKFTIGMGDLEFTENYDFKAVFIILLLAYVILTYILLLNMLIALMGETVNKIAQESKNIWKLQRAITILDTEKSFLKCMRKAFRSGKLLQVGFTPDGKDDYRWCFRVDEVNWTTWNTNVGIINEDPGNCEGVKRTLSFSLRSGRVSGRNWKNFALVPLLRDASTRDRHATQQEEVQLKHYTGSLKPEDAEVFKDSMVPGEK

In the case of `CCOCc1ccc(C(=O)Nc2ccc3sc(CO)nc3c2)cc1`, the microsomal CLint in [1] was 24 µL/min/mg. In data set [2], this molecule had a solubility of 37 µM (≈ 12.7 µg/mL). Further, the IC50 in data set [3] was found to be 489 nM.

Consider `O=C(Nc1ccc2sc(CO)nc2c1)c1ccc(Cl)cc1`, for which the hepatocyte CLint in [4] was found to be 66 µL/min/1e6 cells. Also, the microsomal CLint in data set [1] is 14 µL/min/mg. The amount in solution in data set [2] (solubility) came to 3 µM (≈ 0.956 µg/mL). Besides, the IC50 in data set [3] came out at 68.2 nM.

In the case of `CC(C)(C)c1ccc(C(=O)Nc2ccc3sc(CN)nc3c2)cc1`, the 50% inhibitory concentration (IC50) in [3] was 987 nM.

On to `Cc1cc(Br)ccc1C(=O)Nc1ccc2sc(CO)nc2c1`, for which the half-life in [5] was 2.4 h. Also, in data set [4], the hepatocyte CLint was found to be 24 µL/min/1e6 cells. The Activity in [6] is given as 35%; in [8], “Non-toxic”; in data set [9], 72%. Further, in data set [7], the outcome was Active. In addition, in [2], the concentration in solution (solubility) came to 10 µM (≈ 3.77 µg/mL). Moreover, in data set [3], the IC50 worked out at 52.3 nM. In addition, the bioavailability in data set [10] came to 53%.

`CC(C)(C)c1ccc(C(=O)Nc2ccc3sc(CO)nc3c2)cc1`: in [1], the microsomal CLint amounted to 57 µL/min/mg. The solubility in [2] amounted to 6 µM (≈ 2.04 µg/mL). Besides, the IC50 in data set [3] worked out at 3.7 nM.

For the molecule `C#Cc1ccc(C(=O)Nc2ccc3sc(CO)nc3c2)cc1`, the concentration in solution in data set [2] (solubility) was 25 µM (≈ 7.71 µg/mL). Moreover, in data set [3], the IC50 came out at 175 nM.

Consider `CC(C)(C)c1ccc(C(=O)Nc2ccc3sc(CNS(C)(=O)=O)nc3c2)cc1`, for which, in [3], the IC50 came out at 708 nM.

With `CC(C)Oc1ccc(C(=O)Nc2ccc3sc(CO)nc3c2)cc1`, the hepatocyte CLint in [4] amounted to 57 µL/min/1e6 cells. For the same molecule, in [1], the microsomal CLint was found to be 12 µL/min/mg. In [2], this molecule registered a solubility of 38 µM (≈ 13 µg/mL). Besides, the 50% inhibitory concentration (IC50) in data set [3] was 33.4 nM.

Consider `O=C(Nc1ccc2sc(CO)nc2c1)c1ccc(OCC(F)(F)F)nc1`, for which, in data set [2], the concentration in solution (solubility) came to 9 µM (≈ 3.45 µg/mL). Besides, the half-maximal inhibitory concentration (IC50) in data set [3] is 41 nM.

With `CC(C)(C)Oc1cccc(C(=O)Nc2ccc3sc(CO)nc3c2)c1`, the concentration in solution in data set [2] (solubility) came to 181 µM (≈ 64.5 µg/mL). Further, the IC50 in [3] was determined as 1070 nM.

The molecule `O=C(Nc1ccc2sc(CO)nc2c1)c1ccc(N2CCCCC2)nc1` had a solubility in [2] of 4 µM (≈ 1.47 µg/mL).

As for `O=C(Nc1ccc2sc(CO)nc2c1)c1ccc(C(F)(F)F)cc1`, the IC50 in [3] amounted to 11.9 nM.

`O=S(=O)(Nc1ccc2sc(CO)nc2c1)c1ccc(Br)cc1`: the IC50 in [3] was greater than 10000 nM.

With `Cc1cc(Cl)ccc1C(=O)Nc1ccc2sc(CO)nc2c1`, in [4], the hepatocyte CLint was determined as 17 µL/min/1e6 cells. Besides, in [2], the concentration in solution (solubility) came to 7 µM (≈ 2.33 µg/mL). For the same molecule, in data set [3], the IC50 came out at 85.9 nM.

For `Cn1nc(C(F)(F)F)cc1C(=O)Nc1ccc2sc(CO)nc2c1`, the microsomal CLint in [1] stood at 9 µL/min/mg. Further, the solubility in data set [2] stood at 14 µM (≈ 4.99 µg/mL). Also, in data set [3], the IC50 amounted to 157 nM.

Turning to `CC(C)(C)Oc1ccc(C(=O)Nc2ccc3sc(CO)nc3c2)cc1`, the microsomal CLint in data set [1] amounted to 19 µL/min/mg. This molecule also came in with a solubility in data set [2] of 64 µM (≈ 22.8 µg/mL). Besides, in [3], the IC50 worked out at 9.8 nM.

In the case of `CC(=O)NCc1nc2cc(NC(=O)c3ccc(C(C)(C)C)cc3)ccc2s1`, the IC50 in data set [3] was 2410 nM.

In data set [2], `CCN(CC)Cc1ccc(C(=O)Nc2ccc3sc(CO)nc3c2)cc1` yielded a solubility of 5160 µM (≈ 1910 µg/mL). In addition, in [3], the IC50 is greater than 10000 nM.

On to `CC(C)(C)c1ccc(CNc2ccc3sc(CO)nc3c2)cc1`, for which the IC50 in data set [3] was 833 nM.

On to `O=S(=O)(Nc1ccc(C(F)(F)F)cc1)c1ccc2sc(CO)nc2c1`, for which the IC50 in data set [3] was found to be 5570 nM.

In the case of `Cc1ccc(-c2cc(C(F)(F)F)nn2-c2ccc(S(N)(=O)=O)cc2)cc1` [CELECOXIB], the Activity in data set [6] came to 35%.

On to `Cc1cc(OC(C)C)ccc1C(=O)Nc1ccc2sc(CO)nc2c1`, for which the hepatocyte CLint in data set [4] is 12 µL/min/1e6 cells. Further, the concentration in solution in [2] (solubility) came to 9 µM (≈ 3.21 µg/mL).

Take `Cc1ccc(CCNC(=O)c2ccc3sc(CO)nc3c2)cc1`: in [3], the half-inhibitory concentration (IC50) is 1610 nM.

Regarding `O=C(Nc1ccc2sc(CO)nc2c1)c1ccc(Br)cc1`, in data set [4], the hepatocyte CLint was 54 µL/min/1e6 cells. In addition, the concentration in solution in data set [2] (solubility) was 5 µM (≈ 1.82 µg/mL). Also, the IC50 in data set [3] was 26.5 nM.

For the molecule `CC(C)(C)c1ccc(NC(=O)c2ccc3sc(CO)nc3c2)cc1`, the IC50 in data set [3] is greater than 10000 nM.

For the molecule `CC(C)(C)OCc1ccc(C(=O)Nc2ccc3sc(CO)nc3c2)cc1`, in data set [2], the solubility is 11 µM (≈ 4.08 µg/mL). Moreover, in [3], the IC50 was determined as 52.2 nM.

In the case of `O=C(Nc1ccc2sc(CO)nc2c1)c1ccc(CN2CCOCC2)cc1`, in data set [1], the microsomal CLint is 13 µL/min/mg. In data set [2], this molecule displayed a solubility of 419 µM (≈ 161 µg/mL). In addition, the IC50 in [3] is greater than 10000 nM.

`Cc1nc2cc(NC(=O)c3ccc(C(C)(C)C)cc3)ccc2s1` registered a solubility in data set [2] of 2.2 µM (≈ 0.714 µg/mL). Besides, the IC50 in data set [3] is 27 nM.

In the case of `O=C(Nc1ccc2sc(CO)nc2c1)c1ccc(C(F)(F)F)nc1`, in [1], the microsomal CLint is 13 µL/min/mg. The molecule further showed a solubility in data set [2] of 61 µM (≈ 21.6 µg/mL).

Consider `O=C(Nc1ccc2sc(CO)nc2c1)C1CCC(C(F)(F)F)CC1` (stereo not drawn), for which the concentration in solution in [2] (solubility) came to 77 µM (≈ 27.6 µg/mL). In addition, in data set [3], the IC50 was greater than 10000 nM.

In the case of `CC(O)c1nc2cc(NC(=O)c3ccc(C(C)(C)C)cc3)ccc2s1` (racemic), the IC50 in data set [3] was 223 nM.

The term solubility denotes the dissolved amount per volume that the medium holds. A high value points to much dissolved substance. What is called IC50 is the midpoint of a concentration-inhibition curve. Usually half-life stands for how long it takes for the measured level to halve. For orientation: bioavailability means dose-corrected exposure relative to a reference, in per cent. A lower bioavailability goes with poor availability.
